Hits are enriched below; roughly 3.5% of the tested compounds scored in any of these assays.
RGS4 pot – potentiators or activators of RGS4; HEK293 M3R/inducible RGS4, carbachol calcium flux Fluo4; hits give low values; B-score at 10 µM; actives 0.92% (n = 310,000); AID 463111;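 active = B-score of the integrated calcium signal more than 4 SD below the library mean, with starting fluorescence not abnormally high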;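 also: negative B-score means reduced calcium response which marks RGS4 activation or potentiation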
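Assay system: Inducible-RGS4 HEK293 cells carrying M3 receptor | Schedule: Compound preincubation 20 min at room temperature before agonist | Signal: Kinetic calcium fluorescence imaging with Fluo4-AM dye, 2 µM | Read-out basis: B score from integrated fluorescence ratio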
MrgX1 antagonist – human MrgX1 receptor antagonism, primary screen | MRGX1-HEK293 calcium flux, Fluo-4, BAM8-22 antagonism; hits give low values | B-score at 10 µM | actives 1.3% (n = 310,000) | AID 588676;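 active = calcium-response B-score plate-corrected more than 3 library SD below zero, starting fluorescence within 5 deviations, no agonist response on first addition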;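 also: peak minus trough fluorescence over baseline after final BAM8-22 challenge near maximal dose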
Target sequence (Q96LB2 whole entry, looked up): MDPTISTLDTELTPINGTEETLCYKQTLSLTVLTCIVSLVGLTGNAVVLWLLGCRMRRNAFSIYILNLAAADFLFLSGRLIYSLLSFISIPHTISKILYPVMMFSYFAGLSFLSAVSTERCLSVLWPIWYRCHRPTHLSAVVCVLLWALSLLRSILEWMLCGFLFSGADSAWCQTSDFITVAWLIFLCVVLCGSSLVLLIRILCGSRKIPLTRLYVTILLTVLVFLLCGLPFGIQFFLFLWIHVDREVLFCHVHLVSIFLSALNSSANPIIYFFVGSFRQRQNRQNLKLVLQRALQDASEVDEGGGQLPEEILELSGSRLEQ
MrgX1 ag – activates human MrgX1 receptor signaling. MrgX1-HEK293 cells, Fluo-4 calcium fluorescence, agonist mode; hits give high values. B-score at 10 µM. actives 0.44% (n = 310,000). AID 588627;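 active = calcium response B-score plate-corrected fluorescence ratio at least 3 library SD, with starting fluorescence B-score inside 5 SD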
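System – MrgX1-expressing HEK293 cells · Incubation – cells plated overnight, dye loaded 0.5 h 37 °C, 0.5 h room temperature · Technique – kinetic Fluo-4 NW fluorescence of intracellular calcium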
MrgX1 PAM – human MrgX1 positive allosteric modulation, primary screen. Q96LB2. MrgX1-HEK293, Fluo-4 calcium flux, FDSS; hits give high values. B-score at 10 µM. actives 0.63% (n = 310,000). AID 588675;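 active = plate-corrected calcium response at least 3 library SD above typical, normal starting fluorescence, not activating the receptor alone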;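 also: compound read alongside a low EC10 to EC30 dose of BAM8-22 agonist; peak minus trough fluorescence over baseline measured at the second addition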
RGS4 block – human RGS4 inhibition. P49798. HEK293 M3R/RGS4 inducible, Fluo-4 calcium flux; hits give high values; triggered by carbachol at its EC20. B-score at 10 µM. actives 0.45% (n = 310,000). AID 463165;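 active = B-score, a plate-corrected calcium signal, over three deviations above library mean, with baseline fluorescence within five deviations of library mean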;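 also: RGS4 expression induced by doxycycline in cells with stable M3 receptor; B-score is computed from the integrated fluorescence ratio over baseline after carbachol; higher B-score means a larger calcium signal and so more RGS4 inhibition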
Target sequence (P49798 whole entry, looked up): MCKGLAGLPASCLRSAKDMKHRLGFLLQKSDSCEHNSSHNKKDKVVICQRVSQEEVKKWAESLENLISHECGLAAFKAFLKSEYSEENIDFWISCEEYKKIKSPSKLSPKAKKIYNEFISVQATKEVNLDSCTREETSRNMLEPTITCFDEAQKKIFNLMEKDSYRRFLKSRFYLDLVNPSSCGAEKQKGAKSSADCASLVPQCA
MrgX1 ag reconf – reconfirmed activator of human MrgX1 receptor signaling; shares compounds with MrgX1 ag; MrgX1-HEK293, Fluo-4 calcium fluorescence, FDSS; activation, % at 10 µM; actives 78% (n = 600); AID 602412;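 active = calcium signal rise, corrected for plate position, at least 3 library SD high, with starting brightness within 5 such deviations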; also: reference of the scale not given here
HEK293 Ca flux – MrgX1 antagonist counter-screen hit in parental HEK293 cells | shares compounds with MrgX1 antagonist | Fluo-4 calcium fluorescence, FDSS | fluorescence ratio F(max-min)/F0 at 10 µM | actives 2% (n = 4,000) | AID 624111;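 active = duplicate-averaged calcium fluorescence ratio at least three times the standard deviation of buffer wells, a nonspecific response in parental cells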
HEK293 Ca counter – activity in parental HEK293 cells without MrgX1. shares compounds with MrgX1 antagonist. parental HEK293 calcium flux, Fluo-4 fluorescence ratio; hits give high values. fluorescence ratio F(max-min)/F0 at 10 µM. actives 0.4% (n = 4,000). AID 624114;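 active = calcium fluorescence ratio, averaged over duplicates, at least 3 SD of the buffer-well ratio, meaning a nonspecific response in receptor-free cells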;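 also: untransfected parental HEK293 lacking MrgX1 used as counterscreen for MrgX1 allosteric activators; fluorescence change taken during the second addition on a kinetic imager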
HEK293 Ca cntr2 – MrgX1 activator counter-screen hit in parental HEK293 cells. Fluo-4 calcium fluorescence (FDSS); hits give high values. actives 8.7% (n = 4,000). fluorescence ratio F(max-min)/F0 at 10 µM. shares compounds with MrgX1 antagonist. AID 624115;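 active = calcium fluorescence ratio at least three times the spread of buffer wells, meaning a non-specific response in parental cells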
Each line names hits and unclear results; the compound was inactive in the other large screens (follow-up assays come after a bar, where shown).

CCC1=NN(C(=O)c2ccccc2O)C(O)(c2ccccc2)C1 (stereo unspecified)	none
O=[N+]([O-])c1ccc(COc2ncnc3ccccc23)cc1	none
c1ccc2c(c1)Cc1cc3ccccc3nc1-2	none
COc1ccccc1-c1ccc(/C=C2\C=CC(=O)O2)o1	MrgX1 ag 91 | MrgX1 ag reconf inactive | HEK293 Ca flux 0.2 | HEK293 Ca counter inactive | HEK293 Ca cntr2 inactive
CCc1nc2ccccc2n1Cc1ccc(OC)c(OC)c1	MrgX1 ag 40.6 | MrgX1 ag reconf inactive | HEK293 Ca flux inactive | HEK293 Ca counter inactive | HEK293 Ca cntr2 inactive
CCOC(=O)C1(CC2CCCCO2)CCN(Cc2cc3ccccc3[nH]2)CC1 (stereo unspecified)	MrgX1 ag 113 | MrgX1 ag reconf 651% | HEK293 Ca flux inactive | HEK293 Ca counter inactive | HEK293 Ca cntr2 95
c1ccc(CNc2ncnc3scc(-c4cccs4)c23)nc1	MrgX1 ag 27 | MrgX1 ag reconf 160% | HEK293 Ca flux inactive | HEK293 Ca counter inactive | HEK293 Ca cntr2 inactive
COc1ccccc1N1CCN(C2CCCCC2NS(=O)(=O)c2ccc(Cl)cc2)CC1 (stereo unspecified)	MrgX1 ag 48 | MrgX1 ag reconf 241% | HEK293 Ca flux inactive | HEK293 Ca counter inactive | HEK293 Ca cntr2 inactive
COc1ccc(N=Cc2sc(O)c3ccccc23)cc1	MrgX1 ag 44 | MrgX1 ag reconf inactive | HEK293 Ca flux 0.57 | HEK293 Ca counter inactive | HEK293 Ca cntr2 121
CCOC(=O)C1=C(CN2CCC(C)CC2)NC(=O)NC1c1ccc(Cl)cc1 (stereo unspecified)	MrgX1 ag 39 | MrgX1 ag reconf 195% | HEK293 Ca flux inactive | HEK293 Ca counter inactive | HEK293 Ca cntr2 inactive
O=C(CCCCC(=O)NC1CCCC1)NC1CCCC1	MrgX1 ag 40 | MrgX1 ag reconf inactive | HEK293 Ca flux inactive | HEK293 Ca counter inactive | HEK293 Ca cntr2 inactive
Nc1c(C(=O)c2ccccc2)sc2snc(SCC(=O)c3ccccc3)c12	MrgX1 ag 32 | MrgX1 ag reconf 225% | HEK293 Ca flux 0.41 | HEK293 Ca counter inactive | HEK293 Ca cntr2 55
COc1ccc(S(=O)(=O)N2CCOC2CNC(=O)C(=O)NCCCN(C)C)cc1C (stereo unspecified)	none
CCOC(=O)c1cnc2c(OC)cccc2c1N1CC(C)CC(C)C1 (stereo unspecified)	MrgX1 ag 28 | MrgX1 ag reconf inactive | HEK293 Ca flux inactive | HEK293 Ca counter inactive | HEK293 Ca cntr2 inactive
COc1ccc(/C=C2\SC(=S)NC2=O)cc1OS(=O)(=O)c1ccc(NC(C)=O)cc1	none (no result: MrgX1 antagonist, MrgX1 ag, MrgX1 PAM)
COC(=O)c1cc(=O)n(Cc2ccc(OC)c(OC)c2)c(=Nc2ccc(F)cc2)s1	none
O=C(c1cccs1)N1CCC(c2ccccc2)C1 (stereo unspecified)	none
Nc1ccc2c(c1)CC(=O)c1ccccc1S2	MrgX1 ag 42 | MrgX1 ag reconf 102% | HEK293 Ca flux inactive | HEK293 Ca counter inactive | HEK293 Ca cntr2 inactive
COc1ccc(C(=O)Nc2nnc(-c3ccccc3)o2)cc1OC	none
CC(NC(=O)Cn1nc(C(F)(F)F)c2c1CCC2)c1ccccc1 (stereo unspecified)	MrgX1 ag 31 | MrgX1 ag reconf 134% | HEK293 Ca flux inactive | HEK293 Ca counter inactive | HEK293 Ca cntr2 inactive
CCOC(=O)N1CCN(S(=O)(=O)c2ccc(C(=O)N(CCCN(C)C)c3nc4ccc(Cl)cc4s3)cc2)CC1	none
O=C(Nc1ccc2nc(-c3ccco3)c(-c3ccco3)nc2c1)N1CCCCCC1	none
Cc1cc(C)nc(/N=C(\N)Nc2ccc(CC(=O)OC(C)C)cc2)n1	MrgX1 ag 143 | MrgX1 ag reconf 424.4% | HEK293 Ca flux inactive | HEK293 Ca counter inactive | HEK293 Ca cntr2 90
COc1ccc(CC(=O)NC2CCS(=O)(=O)C2)cc1 (stereo unspecified)	none
Cc1c(Br)c(O)c(Br)c2sc(=O)oc12	MrgX1 ag 33 (no result: RGS4 pot, RGS4 block) | MrgX1 ag reconf 149% | HEK293 Ca flux inactive | HEK293 Ca counter inactive | HEK293 Ca cntr2 inactive
COc1cccc(OC)c1C(=O)NC(=S)NNC(=O)[C@H]1C[C@@H]1c1ccccc1	none
CN(C)CCOC(c1ccccc1)c1ccccc1	none

Assay outcomes: PubChem BioAssay, Johns Hopkins Ion Channel Center
